Data: PMC9977181 (Science Advances, 2023)

Tests used:
ATR = ATR (Homo sapiens, UniProt Q13535); test: Western blot of phosphorylated ATR; format: cell-based; conditions: HEK293 cells, NCS-induced DNA damage
Procedure, shortened: (§1)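 HEK293 cells were pretreated 1 h with a test compound titration starting at 1 μM, then given NCS (500 ng/ml) for 1 h. Lysates were resolved on 4–12% bis-tris gels, probed with primary antibodies (1:1000) and HRP secondaries, and detected by ECL on film. The phospho/total band ratio was normalized to DMSO-treated cells. IC50 was obtained by nonlinear fit.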

ATM [1] = target: T1, ATM (Homo sapiens, UniProt Q13315); test: ATM-SPARK ATM activity in HeLa or T98G cancer cells preincubated with inhibitor; format: cell-based; conditions: HeLa and T98G cells, ATM activated using etoposide
HeLa cells = test: HeLa cell growth assay; format: cell-based, human
[2] = test system: ATM-deficient MDA-MB-231 cells; test: Growth inhibition with NCS in ATM-deficient MDA-MB-231 cells; format: cell-based, human; conditions: ATM-deficient cell line
ATM [3] = target: T1, ATM; test: Western blot of phosphorylated ATM; format: cell-based
Procedure, shortened: as §1

DNA-PK = DNA-PK (Homo sapiens, UniProt P78527); test: Western blot of phosphorylated DNA-PK; format: cell-based; conditions: HEK293 cells, NCS-induced DNA damage
Procedure, shortened: as §1

ATM [4] = target: T1, ATM; test: ATM-SPARK reporter imaging in living HEK293 cells, ATM activated by etoposide; format: cell-based
ATM [5] = target: T1, ATM; test: ATM-SPARK activation by DNA-damaging drugs in U87 cells; format: cell-based
ATM [6] = target: T1, ATM; format: cell-based; conditions: HEK293 cells preincubated with NCS

T1 sequence (Q13315 whole entry): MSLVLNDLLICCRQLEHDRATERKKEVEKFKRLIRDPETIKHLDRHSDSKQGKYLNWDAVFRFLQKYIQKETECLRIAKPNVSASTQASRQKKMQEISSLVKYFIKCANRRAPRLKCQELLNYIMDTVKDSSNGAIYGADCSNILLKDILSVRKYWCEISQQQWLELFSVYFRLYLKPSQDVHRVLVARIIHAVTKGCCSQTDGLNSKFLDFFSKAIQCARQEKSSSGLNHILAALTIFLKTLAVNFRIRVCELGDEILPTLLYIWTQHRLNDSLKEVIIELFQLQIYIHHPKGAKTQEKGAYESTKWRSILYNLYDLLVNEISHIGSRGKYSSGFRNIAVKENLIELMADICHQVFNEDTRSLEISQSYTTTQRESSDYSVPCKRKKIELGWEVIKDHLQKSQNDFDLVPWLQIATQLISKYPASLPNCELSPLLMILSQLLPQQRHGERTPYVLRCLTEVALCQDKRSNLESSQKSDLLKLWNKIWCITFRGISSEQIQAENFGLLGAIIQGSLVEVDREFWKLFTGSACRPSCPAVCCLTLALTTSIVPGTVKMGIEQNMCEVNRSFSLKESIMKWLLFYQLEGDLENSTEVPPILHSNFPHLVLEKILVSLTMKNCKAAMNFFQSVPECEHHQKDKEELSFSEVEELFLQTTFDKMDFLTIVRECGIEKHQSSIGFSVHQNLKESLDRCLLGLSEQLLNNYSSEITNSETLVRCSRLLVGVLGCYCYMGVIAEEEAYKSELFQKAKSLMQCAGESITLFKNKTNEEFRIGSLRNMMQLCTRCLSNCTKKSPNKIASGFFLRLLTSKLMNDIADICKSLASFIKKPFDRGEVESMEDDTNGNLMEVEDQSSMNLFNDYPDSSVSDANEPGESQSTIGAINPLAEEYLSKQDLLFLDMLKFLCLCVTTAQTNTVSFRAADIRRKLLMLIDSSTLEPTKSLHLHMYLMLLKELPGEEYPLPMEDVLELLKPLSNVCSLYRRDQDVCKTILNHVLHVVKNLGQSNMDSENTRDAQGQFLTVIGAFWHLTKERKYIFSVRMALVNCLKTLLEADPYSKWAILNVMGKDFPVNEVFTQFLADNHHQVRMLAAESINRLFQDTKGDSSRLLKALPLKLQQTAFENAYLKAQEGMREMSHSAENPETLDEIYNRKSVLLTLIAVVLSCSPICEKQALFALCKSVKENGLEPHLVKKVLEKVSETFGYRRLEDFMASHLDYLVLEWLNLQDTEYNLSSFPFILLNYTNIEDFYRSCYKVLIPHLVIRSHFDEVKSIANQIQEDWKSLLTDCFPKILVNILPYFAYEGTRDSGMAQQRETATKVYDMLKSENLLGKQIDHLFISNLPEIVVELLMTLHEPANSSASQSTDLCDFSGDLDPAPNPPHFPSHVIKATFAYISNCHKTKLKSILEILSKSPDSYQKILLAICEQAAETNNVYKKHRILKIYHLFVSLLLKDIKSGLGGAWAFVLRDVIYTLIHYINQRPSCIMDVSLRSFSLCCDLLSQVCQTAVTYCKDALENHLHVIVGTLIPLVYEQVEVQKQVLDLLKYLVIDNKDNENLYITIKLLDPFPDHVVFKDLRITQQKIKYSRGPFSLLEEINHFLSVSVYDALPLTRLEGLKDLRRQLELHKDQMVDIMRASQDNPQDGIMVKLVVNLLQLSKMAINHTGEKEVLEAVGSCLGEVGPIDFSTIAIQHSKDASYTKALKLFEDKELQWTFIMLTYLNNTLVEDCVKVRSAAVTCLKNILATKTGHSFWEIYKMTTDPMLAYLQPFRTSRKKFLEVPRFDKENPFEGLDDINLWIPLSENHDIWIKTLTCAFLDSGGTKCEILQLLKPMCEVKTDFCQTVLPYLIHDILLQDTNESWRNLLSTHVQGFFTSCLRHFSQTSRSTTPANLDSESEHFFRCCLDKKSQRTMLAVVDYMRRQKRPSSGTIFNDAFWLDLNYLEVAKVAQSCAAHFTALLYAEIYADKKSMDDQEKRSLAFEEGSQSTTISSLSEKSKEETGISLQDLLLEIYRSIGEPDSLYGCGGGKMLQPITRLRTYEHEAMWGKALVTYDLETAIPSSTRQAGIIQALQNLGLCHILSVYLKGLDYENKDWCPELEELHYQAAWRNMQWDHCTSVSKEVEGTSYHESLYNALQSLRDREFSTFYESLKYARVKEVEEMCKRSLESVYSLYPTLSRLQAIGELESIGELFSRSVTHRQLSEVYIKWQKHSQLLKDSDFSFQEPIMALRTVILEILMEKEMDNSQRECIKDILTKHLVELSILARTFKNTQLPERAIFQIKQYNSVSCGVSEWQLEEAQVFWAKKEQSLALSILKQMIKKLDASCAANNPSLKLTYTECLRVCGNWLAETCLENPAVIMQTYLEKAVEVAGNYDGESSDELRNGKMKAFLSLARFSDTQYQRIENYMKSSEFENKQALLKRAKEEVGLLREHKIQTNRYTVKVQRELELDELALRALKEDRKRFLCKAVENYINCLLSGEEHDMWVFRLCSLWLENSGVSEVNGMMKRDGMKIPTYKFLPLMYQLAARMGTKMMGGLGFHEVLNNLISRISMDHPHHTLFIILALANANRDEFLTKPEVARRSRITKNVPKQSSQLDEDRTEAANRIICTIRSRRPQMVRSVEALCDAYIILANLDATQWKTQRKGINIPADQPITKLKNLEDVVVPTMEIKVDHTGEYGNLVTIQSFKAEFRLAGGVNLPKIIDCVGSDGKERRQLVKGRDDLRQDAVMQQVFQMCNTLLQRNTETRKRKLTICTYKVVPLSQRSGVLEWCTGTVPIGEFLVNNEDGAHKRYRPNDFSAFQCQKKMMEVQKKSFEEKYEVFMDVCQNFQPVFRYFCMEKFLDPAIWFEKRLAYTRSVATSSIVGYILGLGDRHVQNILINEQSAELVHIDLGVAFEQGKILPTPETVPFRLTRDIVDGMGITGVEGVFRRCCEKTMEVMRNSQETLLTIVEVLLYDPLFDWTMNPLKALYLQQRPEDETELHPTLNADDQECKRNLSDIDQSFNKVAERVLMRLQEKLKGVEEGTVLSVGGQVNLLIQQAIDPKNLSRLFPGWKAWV

Which “inhibition of ATR (pATR 1989 Western blot)” value (ATR) does the source give for COc1ccc(-c2ccc3ncc4c(c3c2)n(-c2ccc(N3CCNCC3)c(C(F)(F)F)c2)c(=O)n4C)cn1 [BGT226] here?
Its value is “no inhibitory activity”.

What about the “activity against ATM in cancer cells (ATM-SPARK)” value (ATM [1]) of the same compound?
Its value is “potent activity against ATM”.

What about the “sensitization of growth inhibition in response to NCS treatment” value (HeLa cells; NCS + 4 nM or 11 nM inhibitor (fig. S26)) of the same compound?
Its value is “sensitizes”.

And the “effect in growth inhibition when combined with NCS” value [2]?
Its value is “lost”.

What about the IC50 (ATM [3]) of the same compound?
Its IC50 is 3.1 ± 0.8 nM.

And the “fold lower activity against DNA-PK than against ATM” value (DNA-PK)?
Its value is 30 fold.

O=C1NC(=O)/C(=C\c2ccc3nccnc3c2)S1 [AS605240] was tested. Which “ATM activity in inhibitor-incubated cells (ATM-SPARK signal), screening” value (ATM [4]; 1 μM compound) did it give?
Its value is “blocked ATM”.

CN1CCN(c2ccc(-n3cc(-c4ccncc4OCC4CCNCC4)cn3)cc2)CC1 [MELK-8A] was tested. Which “inhibitory activity against ATM (ATM-SPARK signal)” value (ATM [4]) did it give?
The value was “no activity against ATM”.

How did the “activation of ATM (ATM-SPARK signal)” value (ATM [5]) turn out when CC[C@@]1(O)C(=O)OCc2c1cc1n(c2=O)Cc2cc3ccccc3nc2-1 [camptothecin] was run?
The value was “failed to activate ATM”.

What does the source list for O=c1cc(-c2cccc3c2Sc2ccccc2S3)oc(N2CCOCC2)c1 [KU-55933]?
half-time of ATM-SPARK droplet disassembly (ATM [6]): ~ 1.5 min; time to disassembly of ATM-SPARK reporter droplets after inhibitor addition (ATM [6]): ≤ 4 min

Which “inhibition of cancer cell proliferation by NCS itself” value (HeLa cells; NCS 180 ng/ml, 3 days) does the source give for neocarzinostatin [NCS] here?
The value was ~ 35%.
